Common to all, as to assay type: functional
Test [1] has as its target Major prion protein (Mus musculus) (UniProt P04925). The experiment in a line: Inhibition of PrP-res formation in SMB (Scrapie mouse brain) cells at 10 uM. The method, boiled down:
(§1)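 Persistently scrapie-infected mouse SMB cells in 199 medium with 10% FCS, 5% newborn calf serum, 37 °C, 5% CO2; plated at 50% confluency, attached 24 h, then given fresh medium with compound diluted from 10 mM DMSO stock for 4 days. Lysates digested with proteinase K (80 μg/mL, 1 h, 37 °C); PrP-res detected by DR1 western blot, ECL, densitometry.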

A short description of test [2]: Effective dose required for the inhibition of PrP-res formation in SMB cells. As to conditions: Mus musculus, read-out: ED50 (the source's name). The method, boiled down:
as §1

Test [3] concerns the target Major prion protein (Mus musculus) (UniProt P04925). The experiment in a line: Inhibition of PrPC polymerization by PrP-res at 100 uM. More on the design: scale not given: the % may be the effect or the level left. The method, boiled down: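 Substrate recombinant mouse PrP refolded without metal ions (50 μg), preincubated with compound (100 μM) in 500 μL H2O pH 6.5 for 30 min; seeded with aged Mn2+-refolded mouse PrP (10 μg). Turbidity read at 325 nm (5-mm cuvette) immediately and after 5 min; absorbance increase expressed as percentage of DMSO control.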

Another test deals with SMB. The experiment in a line: (§2) Compound was tested for the inhibition of PrP-res formation in SMB cells at 50 uM. As to conditions: Mus musculus. The method, boiled down: as §1
The nature of test [4]: as §2. As to conditions: Mus musculus. Put shortly:
as §1

Sequence of Major prion protein (Mus musculus) (P04925 whole entry): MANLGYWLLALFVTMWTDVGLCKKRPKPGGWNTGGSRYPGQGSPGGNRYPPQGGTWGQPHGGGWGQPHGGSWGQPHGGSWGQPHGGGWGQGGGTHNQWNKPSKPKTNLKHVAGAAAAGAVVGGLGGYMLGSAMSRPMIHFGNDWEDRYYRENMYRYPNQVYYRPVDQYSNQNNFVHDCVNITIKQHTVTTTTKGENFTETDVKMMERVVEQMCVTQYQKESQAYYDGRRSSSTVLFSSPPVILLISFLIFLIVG

In the case of `Oc1ccccc1NCc1ccc(CNc2ccccc2O)cc1`, the inhibition (commonly the relative decrease from the control value, in per cent) in test [1] is “Positive”. Moreover, the EC50 in test [2] was 2500 nM. This molecule came in with a Control in test [3] of 240%.

In the case of `O=C(Nc1ccccc1O)c1ccc(-c2ccc(C(=O)Nc3ccccc3O)cc2)cc1`, the inhibition result in test [1] is “Negative”. The Control in test [3] amounted to 430%.

In the case of `O=C(O)c1cc(/N=C/c2ccc(/C=N/c3ccc(O)c(C(=O)O)c3)cc2)ccc1O`, the inhibition result in test [1] is “Negative”. For the same molecule, the Control in test [3] was 53%.

On to `O=C(O)c1ccc(C/N=C/c2ccc(/C=N/Cc3ccc(C(=O)O)cc3)cc2)cc1`, for which the inhibition entry in test [1] is “Negative”. Further, in test [3], the Control is 117%.

With `COC(=O)c1cc(NC(=O)c2ccc(C(=O)Nc3cc(C(=O)OC)cc(C(=O)OC)c3)cc2)cc(C(=O)OC)c1`, the inhibition result in test [1] was “Positive”. The EC50 in test [2] turned out to be 250 nM. In addition, the Control in test [3] worked out at 147%.

In the case of `O=C(O)c1ccc(/N=C/c2ccc(/C=N/c3ccc(C(=O)O)cc3)cc2)cc1`, in test [1], the inhibition entry is “Negative”. The Control in test [3] stood at 12%.

As for `COC(=O)c1ccc(OC)c(/N=C/c2ccc(-c3ccc(/C=N/c4cc(C(=O)OC)ccc4OC)cc3)cc2)c1`, the inhibition result in test [1] is “Negative”.

As for `O=C(Oc1ccccc1)c1ccc(/N=C/c2ccc(/C=N/c3ccc(C(=O)Oc4ccccc4)c(O)c3)cc2)cc1O`, the inhibition result (in test [1]; in the test with SMB) was “Negative” each time. The same molecule came in with a Control in test [3] of 113%.

In the case of `O=C(O)c1cc(NS(=O)(=O)c2ccc(-c3ccc(S(=O)(=O)Nc4cc(C(=O)O)cc(C(=O)O)c4)cc3)cc2)cc(C(=O)O)c1`, the inhibition entry (in test [1]; in the test with SMB) was “Negative” in each case. The same molecule registered a Control in test [3] of 2%.

Turning to `O=C(O)c1cc(/C=C/c2ccc(/C=C/c3ccc(O)c(C(=O)O)c3)cc2)ccc1O`, the inhibition entry in test [1] is “Negative”. The molecule further registered an inhibition at 50 µM in test [4] of 3%. Besides, in test [3], the Control came to 72%.

For `COC(=O)c1ccc(NS(=O)(=O)c2ccc(-c3ccc(S(=O)(=O)Nc4ccc(C(=O)OC)cc4O)cc3)cc2)c(O)c1`, the inhibition result in test [1] is “Negative”. Besides, the inhibition at 50 µM in test [4] came out at 77%. The molecule further had a Control in test [3] of 30%.

Turning to `COC(=O)c1ccc(NCc2ccc(CNc3ccc(C(=O)OC)cc3O)cc2)c(O)c1`, the inhibition result in test [1] was “Positive”. The EC50 in test [2] is 75 nM. This molecule also returned a Control in test [3] of 166%.

On to `C(=N\c1ccccc1)/c1ccc(-c2ccc(/C=N/c3ccccc3)cc2)cc1`, for which the inhibition result in test [1] was “Negative”. This molecule also came in with a Control in test [3] of 315%.

With `COc1ccc(C(=O)O)cc1/N=C/c1ccc(/C=N/c2cc(C(=O)O)ccc2OC)cc1`, the inhibition entry in test [1] is “Negative”. In test [3], this molecule displayed a Control of 11%.

In the case of `COC(=O)c1ccc(/N=C/c2ccc(/C=N/c3ccc(C(=O)OC)c(O)c3)cc2)cc1O`, the inhibition result in test [1] was “Negative”. In addition, the Control in test [3] was 113%.

With `COC(=O)c1ccc(OC)c(/N=C/c2ccc(/C=N/c3cc(C(=O)OC)ccc3OC)cc2)c1`, the inhibition result (in test [1]; with SMB) was “Negative” throughout. The molecule also gave a Control in test [3] of 47%.

For `COC(=O)c1cc(/N=C/c2ccc(/C=N/c3ccc(O)c(C(=O)OC)c3)cc2)ccc1O`, the inhibition entry in test [1] is “Negative”.

Consider `O=C(O)c1ccc(NCc2ccc(CNc3ccc(C(=O)O)cc3O)cc2)c(O)c1`, for which the inhibition result in test [1] was “Negative”. Moreover, in test [3], the Control worked out at 79%.

With `CCOC(=O)c1ccc(/N=C/c2ccc(/C=N/c3ccc(C(=O)OCC)c(O)c3)cc2)cc1O`, the inhibition entry in test [1] is “Negative”. This molecule also registered a Control in test [3] of 92%.

Regarding `COc1cc(NC(=O)c2ccc(-c3ccc(C(=O)Nc4ccc(C(=O)O)c(OC)c4)cc3)cc2)ccc1C(=O)O`, in test [1], the inhibition entry was “Negative”. The Control in test [3] came to 472%.

With `N#Cc1ccc(/N=C/c2ccc(/C=N/c3ccc(C#N)cc3)cc2)cc1`, the inhibition entry in test [1] was “Positive”. Moreover, in test [2], the EC50 turned out to be 500 nM. In addition, the Control in test [3] is 81%.

Regarding `O=C(O)c1ccc(/N=C/c2ccc(/C=N/c3ccc(C(=O)O)cc3O)cc2)c(O)c1`, the inhibition entry (in test [1]; with SMB) was “Negative” each time. Also, the Control in test [3] was determined as 35%.

As for `COC(=O)c1ccc(OC)c(NC(=O)c2ccc(C(=O)Nc3cc(C(=O)OC)ccc3OC)cc2)c1`, the inhibition result in test [1] was “Negative”. Further, the Control in test [3] turned out to be 70%.

As for `C(=N\c1ccccc1)/c1ccc(/C=N/c2ccccc2)cc1`, the inhibition result in test [1] is “Negative”.

On to `Oc1ccccc1/N=C/c1ccc(-c2ccc(/C=N/c3ccccc3O)cc2)cc1`, for which the inhibition entry in test [1] is “Negative”. Further, the Control in test [3] was found to be 281%.

Consider `N#Cc1ccc(NC(=O)c2ccc(-c3ccc(C(=O)Nc4ccc(C#N)cc4)cc3)cc2)cc1`, for which, in test [1], the inhibition entry is “Negative”. For the same molecule, the Control in test [3] is 196%.

`COC(=O)c1ccc(/N=C/c2ccc(/C=N/c3ccc(C(=O)OC)cc3O)cc2)c(O)c1`: the inhibition result (in test [1]; in the test on SMB) was “Negative” throughout. Besides, the Control in test [3] stood at 140%.

As for `Oc1ccccc1/N=C/c1ccc(/C=N/c2ccccc2O)cc1`, in test [1], the inhibition entry is “Negative”. The same molecule gave a Control in test [3] of 85%.

With `O=C(O)c1cc(NC(=O)c2ccc(C(=O)Nc3cc(C(=O)O)cc(C(=O)O)c3)cc2)cc(C(=O)O)c1`, the inhibition result in test [1] is “Negative”. This molecule displayed a Control in test [3] of 1%.

For `O=C(O)c1ccc(NS(=O)(=O)c2ccc(-c3ccc(S(=O)(=O)Nc4ccc(C(=O)O)cc4O)cc3)cc2)c(O)c1`, the inhibition result (in test [1]; with SMB) was “Negative” each time. This molecule displayed a Control in test [3] of 12%.

As for `Oc1ccc(/N=C/c2ccc(/C=N/c3ccc(O)cc3)cc2)cc1`, the inhibition entry in test [1] is “Negative”. In test [3], this molecule came in with a Control of 240%.

For the molecule `COC(=O)c1ccc(NC(=O)c2ccc(C(=O)Nc3ccc(C(=O)OC)cc3O)cc2)c(O)c1`, the inhibition entry in test [1] was “Positive”. Besides, the EC50 in test [2] is 5000 nM. The molecule also came in with a Control in test [3] of 62%.

In the case of `N#Cc1ccc(NC(=O)c2ccc(C(=O)Nc3ccc(C#N)cc3)cc2)cc1`, the inhibition entry in test [1] was “Negative”. In test [3], this molecule yielded a Control of 68%.

For the molecule `COC(=O)c1ccc(OC)c(NS(=O)(=O)c2ccc(-c3ccc(S(=O)(=O)Nc4cc(C(=O)OC)ccc4OC)cc3)cc2)c1`, the inhibition result (in test [1]; in the test on SMB) was “Negative” throughout. Further, the Control in test [3] was 77%.

With `COC(=O)c1ccc(OC)c(NCc2ccc(CNc3cc(C(=O)OC)ccc3OC)cc2)c1`, in test [1], the inhibition entry is “Positive”. In test [2], the EC50 was 250 nM. Moreover, in test [3], the Control was 20%.

On to `O=C(Nc1ccccc1)c1ccc(-c2ccc(C(=O)Nc3ccccc3)cc2)cc1`, for which the inhibition result in test [1] is “Negative”. Also, in test [3], the Control worked out at 171%.

Consider `COC(=O)c1ccc(NC(=O)c2ccc(-c3ccc(C(=O)Nc4ccc(C(=O)OC)c(O)c4)cc3)cc2)cc1O`, for which the inhibition entry in test [1] was “Negative”. In test [3], the Control entry is “NR”.

On to `O=C(Nc1ccc([N+](=O)[O-])cc1O)c1ccc(C(=O)Nc2ccc([N+](=O)[O-])cc2O)cc1`, for which the inhibition entry in test [1] was “Negative”. For the same molecule, the Control in test [3] stood at 15%.

For `Oc1ccc(/N=C/c2ccc(-c3ccc(/C=N/c4ccc(O)cc4)cc3)cc2)cc1`, the inhibition entry in test [1] was “Positive”. In test [2], the EC50 amounted to 250 nM. Also, the Control in test [3] was found to be 104%.

As to `O=C(Nc1ccc([N+](=O)[O-])cc1O)c1ccc(-c2ccc(C(=O)Nc3ccc([N+](=O)[O-])cc3O)cc2)cc1`, the inhibition result in test [1] is “Negative”. The molecule also returned a Control in test [3] of 160%.

Regarding `CCOC(=O)c1cc(/N=C/c2ccc(/C=N/c3ccc(O)c(C(=O)OCC)c3)cc2)ccc1O`, in test [1], the inhibition result was “Negative”. This molecule also came in with a Control in test [3] of 60%.

Take `COC(=O)c1ccc(NC(=O)c2ccc(-c3ccc(C(=O)Nc4ccc(C(=O)OC)c(OC)c4)cc3)cc2)cc1OC`: the inhibition entry in test [1] was “Positive”. Besides, in test [2], the EC50 is 250 nM. The molecule also yielded a Control in test [3] of 70%.

As for `O=C(Nc1ccccc1)c1ccc(C(=O)Nc2ccccc2)cc1`, in test [1], the inhibition entry is “Negative”. This molecule also returned a Control in test [3] of 54%.

Regarding `O=C(O)c1ccc(/N=C/c2ccc(-c3ccc(/C=N/c4ccc(C(=O)O)cc4O)cc3)cc2)c(O)c1`, in test [1], the inhibition result is “Positive”. For the same molecule, the Control in test [3] stood at 62%.

As to `O=C(Oc1ccccc1)c1ccc(NS(=O)(=O)c2ccc(-c3ccc(S(=O)(=O)Nc4ccc(C(=O)Oc5ccccc5)c(O)c4)cc3)cc2)cc1O`, the inhibition result (in test [1]; in the test on SMB) was “Negative” each time. The molecule further came in with a Control in test [3] of 90%.

`COC(=O)c1cc(NC(=O)c2ccc(-c3ccc(C(=O)Nc4ccc(O)c(C(=O)OC)c4)cc3)cc2)ccc1O`: the inhibition entry in test [1] is “Positive”. In addition, the EC50 in test [2] turned out to be 5000 nM. In test [3], this molecule gave a Control of 249%.

Turning to `Cc1ccc(/N=C/c2ccc(/C=N/c3ccc(C)cc3O)cc2)c(O)c1`, in test [1], the inhibition result was “Negative”. This molecule also displayed a Control in test [3] of 230%.

`COC(=O)c1ccc(NC(=O)c2ccc(C(=O)Nc3ccc(C(=O)OC)cc3)cc2)cc1`: the inhibition result in test [1] is “Negative”. In test [3], this molecule had a Control of 100%.

Take `N#Cc1ccc(/N=C/c2ccc(/C=N/c3ccc(C#N)c4ccccc34)cc2)c2ccccc12`: the inhibition entry in test [1] is “Negative”. The molecule further returned a Control in test [3] of 148%.

Consider `O=[N+]([O-])c1ccc(/N=C/c2ccc(/C=N/c3ccc([N+](=O)[O-])cc3O)cc2)c(O)c1`, for which the inhibition entry in test [1] was “Negative”. For the same molecule, the Control in test [3] is 109%.

(Values after ChEMBL document CHEMBL1137225, “Synthesis of analogues of Congo red and evaluation of their anti-prion activity” (2004).)
